Experimental data pooled from the literature.
Compare with care: the assays were run in different laboratories. pIC50: −log10 of the molar value.
Target: Acetylcholinesterase (ache, Electrophorus electricus, UniProt O42275)
Effect on: enzyme activity
Action: inhibitor
Method: Ellman

Structure (SMILES) | pIC50
Brc1ccc(Cn2cc(COc3ccc(-c4nnc(-c5ccccc5)o4)cc3)nn2)cc1 | < 4.00
COc1cc(/C=C/C(=O)NC2CCN(Cc3ccccc3)CC2)ccc1OC(=O)N(C)C | 5.28
CC(C)(C)OC(=O)NC1CCCN(C(=O)/C=C/c2cccc(Cl)c2)C1 (stereo not shown) | < 4.30
COc1ccc(-c2nnc(-c3ccc(OCc4cn(Cc5ccc(C)cc5)nn4)cc3)o2)cc1 | < 4.00
COc1cc(CCC(=O)N2CCC(Cc3ccccc3)CC2)ccc1OC(=O)N1CCOCC1 | 5.14
CC(C)(C)OC(=O)NC1CCCN(C(=O)/C=C/c2ccccc2Cl)C1 (stereo not shown) | 4.70
CCN(C)C(=O)Oc1ccc(CCC(=O)N2CCN(Cc3ccccc3)CC2)cc1OC | 4.91
O=C(O)C(/C=C/c1ccc(Cl)cc1)=N\Nc1nc(-c2ccccc2)cs1 | 6.07
CCN(C)C(=O)Oc1ccc(CCC(=O)N2CCc3ccccc3C2)cc1 | 5.08
O=[N+]([O-])c1ccc(-c2nnc(-c3ccc(OCc4cn(Cc5ccccc5)nn4)cc3)o2)cc1 | < 4.00
CCN(CC)C(=O)Oc1ccc(/C=C/C(=O)NC2CCN(Cc3ccccc3)CC2)cc1OC | 5.64
COc1ccc(/C=C/C(=O)N2CCCC(NC(=O)OC(C)(C)C)C2)cc1 (stereo not shown) | < 4.30
O=C(O)C(/C=C/c1c(Cl)cccc1Cl)=N\Nc1nc(-c2ccc(Br)cc2)cs1 | 6.18
CC(C)(C)OC(=O)NC1CCCN(C(=O)/C=C/c2cccc(F)c2)C1 (stereo not shown) | 4.42
Cc1ccc(Cn2cc(COc3ccc(-c4nnc(-c5ccc([N+](=O)[O-])cc5)o4)cc3)nn2)cc1 | < 4.00
CC(C)(C)OC(=O)NC1CCCN(C(=O)/C=C/c2ccccc2Br)C1 (stereo not shown) | 4.33
Cc1ccc(Cn2cc(COc3ccc(-c4nnc(-c5ccc(F)cc5)o4)cc3)nn2)cc1 | < 4.00
CC(C)(C)OC(=O)NC1CCCN(C(=O)C=Cc2ccccc2)C1 (stereo not shown) | 4.40
O=C(O)C(/C=C/c1c(Cl)cccc1Cl)=N\Nc1nc(-c2ccc(F)cc2)cs1 | 6.52
CCN(CC)C(=O)Oc1ccc(CCC(=O)N2CCC(Cc3ccccc3)CC2)cc1OC | 5.03
CC(C)(C)OC(=O)NC1CCCN(C(=O)/C=C/c2ccc(Cl)cc2)C1 (stereo not shown) | < 4.30
Cc1ccc(Cn2cc(COc3ccc(-c4nnc(-c5ccccc5)o4)cc3)nn2)cc1 | < 4.00
CC(C)(C)OC(=O)NC1CCCN(C(=O)/C=C/c2cccc([N+](=O)[O-])c2)C1 (stereo not shown) | 4.45
COc1cc(CCC(=O)N2CCC(Cc3ccccc3)CC2)ccc1OC(=O)N(C)C | 5.07
Fc1ccc(Cn2cc(COc3ccc(-c4nnc(-c5ccc(F)cc5)o4)cc3)nn2)cc1 | < 4.00
